Experimental data from ChEMBL document CHEMBL1151898 (J Nat Prod, 2009).

What was measured:
[1] = target: T1, Xanthine dehydrogenase/oxidase (Bos taurus, UniProt P80457); assay: Activity at bovine xanthine oxidase at 25 uM preincubated for 10 mins; settings: cattle
[2] = target: T1, Xanthine dehydrogenase/oxidase; assay: Ratio of kcat to km for bovine xanthine oxidase at 10 uM; settings: cattle
[3] = target: T1, Xanthine dehydrogenase/oxidase; assay: Activity at bovine xanthine oxidase at 25 uM; settings: cattle
[4] = target: T1, Xanthine dehydrogenase/oxidase; assay: Inhibition of bovine xanthine oxidase assessed as reduction of cytochrome c at 25 uM preincubated for 10 mins; settings: cattle
[5] = target: T1, Xanthine dehydrogenase/oxidase; assay: Activity at bovine xanthine oxidase at 10 uM; settings: cattle
[6] = target: T1, Xanthine dehydrogenase/oxidase; assay: Activity at bovine xanthine oxidase at 50 uM; settings: cattle
[7] = target: T1, Xanthine dehydrogenase/oxidase; assay: Ratio of kcat to km for bovine xanthine oxidase at 50 uM; settings: cattle
[8] = target: T1, Xanthine dehydrogenase/oxidase; assay: Inhibition of bovine xanthine oxidase assessed as reduction of cytochrome c at 10 uM; settings: cattle
[9] = target: T1, Xanthine dehydrogenase/oxidase; assay: Inhibition of bovine xanthine oxidase assessed as reduction of cytochrome c at 50 uM; settings: cattle
[10] = target: T1, Xanthine dehydrogenase/oxidase; assay: Inhibition of bovine xanthine oxidase assessed as reduction of cytochrome c; parameters: concentration or dose not given beside the values; settings: cattle
[11] = target: T1, Xanthine dehydrogenase/oxidase; assay: Ratio of kcat to km for bovine xanthine oxidase at 25 uM; settings: cattle
[12] = target: T1, Xanthine dehydrogenase/oxidase; assay: Ratio of kcat to km for bovine xanthine oxidase at 25 uM preincubated for 10 mins; settings: cattle
[13] = target: T1, Xanthine dehydrogenase/oxidase; assay: Inhibition of bovine xanthine oxidase assessed as reduction in xanthine turnover at 10 uM; settings: cattle
[14] = target: T1, Xanthine dehydrogenase/oxidase; assay: Inhibition of bovine xanthine oxidase assessed as reduction in xanthine turnover at 50 uM; settings: cattle
[15] = target: T1, Xanthine dehydrogenase/oxidase; assay: Inhibition of bovine xanthine oxidase
[16] = target: T1, Xanthine dehydrogenase/oxidase; assay: Inhibition of bovine xanthine oxidase assessed as reduction in free enzyme turnover at 50 uM relative to control; settings: cattle
[17] = target: T1, Xanthine dehydrogenase/oxidase; assay: Inhibition of bovine xanthine oxidase assessed as reduction in free enzyme turnover at 50 uM relative to control; settings: cattle
[18] = target: T1, Xanthine dehydrogenase/oxidase; assay: Inhibition of bovine xanthine oxidase assessed as reduction in free enzyme turnover at 10 uM relative to control; settings: cattle
[19] = target: T1, Xanthine dehydrogenase/oxidase; assay: Inhibition of bovine xanthine oxidase assessed as decrease in production of superoxide at 50 uM relative to control; settings: cattle
Summary of the method: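 Superoxide followed indirectly by cytochrome c reduction. A550 monitored (Δε550 = 19.6 mM−1cm−1), initial rates vs no-inhibitor control. 25°C, 0.1 M MOPS, 0.2 mM EDTA, 0.1 M KCl, pH 7.4.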

[20] = target: T1, Xanthine dehydrogenase/oxidase; assay: Ratio of kcat to km for bovine xanthine oxidase at 25 uM preincubated for 10 mins relative to control; settings: cattle
[21] = target: T1, Xanthine dehydrogenase/oxidase; assay: Inhibition of bovine xanthine oxidase assessed as reduction in xanthine turnover at 25 uM; settings: cattle

T1 sequence (P80457 whole entry): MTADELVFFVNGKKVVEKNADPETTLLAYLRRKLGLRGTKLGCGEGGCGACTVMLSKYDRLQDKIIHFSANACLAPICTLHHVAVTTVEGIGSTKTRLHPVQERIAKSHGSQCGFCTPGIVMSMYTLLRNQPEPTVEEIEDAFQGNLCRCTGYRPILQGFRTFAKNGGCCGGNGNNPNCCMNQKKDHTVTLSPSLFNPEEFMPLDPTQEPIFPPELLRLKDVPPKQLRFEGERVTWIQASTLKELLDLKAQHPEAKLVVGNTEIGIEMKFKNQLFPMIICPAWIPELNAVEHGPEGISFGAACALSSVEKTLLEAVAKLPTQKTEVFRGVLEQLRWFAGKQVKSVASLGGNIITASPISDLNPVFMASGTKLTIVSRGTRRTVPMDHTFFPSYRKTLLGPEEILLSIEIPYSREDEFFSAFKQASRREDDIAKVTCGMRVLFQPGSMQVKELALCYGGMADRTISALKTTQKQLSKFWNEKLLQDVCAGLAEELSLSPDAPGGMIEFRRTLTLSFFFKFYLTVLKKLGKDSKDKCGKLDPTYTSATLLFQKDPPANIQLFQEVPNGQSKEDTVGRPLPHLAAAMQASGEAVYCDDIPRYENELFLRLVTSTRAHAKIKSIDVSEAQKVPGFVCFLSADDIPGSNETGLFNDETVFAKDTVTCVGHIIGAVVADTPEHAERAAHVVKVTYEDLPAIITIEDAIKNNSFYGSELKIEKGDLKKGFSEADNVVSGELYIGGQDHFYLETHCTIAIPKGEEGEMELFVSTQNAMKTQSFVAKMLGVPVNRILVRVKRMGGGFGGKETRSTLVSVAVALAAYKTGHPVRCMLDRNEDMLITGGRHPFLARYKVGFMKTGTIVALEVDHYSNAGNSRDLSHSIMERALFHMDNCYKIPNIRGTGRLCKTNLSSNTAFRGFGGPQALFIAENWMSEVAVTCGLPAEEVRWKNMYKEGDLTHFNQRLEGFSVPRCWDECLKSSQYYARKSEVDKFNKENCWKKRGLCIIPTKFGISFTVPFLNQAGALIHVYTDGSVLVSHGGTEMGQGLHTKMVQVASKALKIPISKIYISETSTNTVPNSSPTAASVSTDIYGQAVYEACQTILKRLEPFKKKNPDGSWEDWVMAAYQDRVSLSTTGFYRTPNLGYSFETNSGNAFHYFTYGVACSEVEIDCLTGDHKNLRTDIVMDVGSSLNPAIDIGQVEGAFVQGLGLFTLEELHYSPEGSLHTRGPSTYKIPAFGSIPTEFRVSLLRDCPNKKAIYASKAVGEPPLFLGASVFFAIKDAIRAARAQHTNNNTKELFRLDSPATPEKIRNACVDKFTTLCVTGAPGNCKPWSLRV

## Oc1ncnc2[nH]ncc12 [ALLOPURINOL]
[1]
  Kcat: 1.3 s⁻¹
[2]
  Kcat/Km: 320000 M⁻¹ s⁻¹
[3]
  Kcat: 11.8 s⁻¹
[4]
  Activity: 28 nM/s
[5]
  Kcat: 5.9 s⁻¹
[6]
  Kcat: 4.3 s⁻¹
[7]
  Kcat/Km: 110000 M⁻¹ s⁻¹
[8]
  Activity: 140 nM/s
[9]
  Activity: 120 nM/s
[10]
  Activity: 140 nM/s
[11]
  Kcat/Km: 150000 M⁻¹ s⁻¹
[12]
  Kcat/Km: 7000 M⁻¹ s⁻¹

## COc1cc(/C=C/C(=O)CC(=O)/C=C/c2ccc(O)c(OC)c2)ccc1O [CURCUMIN]
[1]
  Kcat: 6.5 s⁻¹
[2]
  Kcat/Km: 4.8e+06 M⁻¹ s⁻¹
[3]
  Kcat: 4.3 s⁻¹
[4]
  Activity: 150 nM/s
[5]
  Kcat: 2.6 s⁻¹
[6]
  Kcat: 5 s⁻¹
[13]
  inhibition at 10 µM: 60%
[14]
  inhibition at 50 µM: > 80%
[7]
  Kcat/Km: 5.1e+06 M⁻¹ s⁻¹
[8]
  Activity: 160 nM/s
[9]
  Activity: 150 nM/s
[10]
  Activity: 150 nM/s
[11]
  Kcat/Km: 6.5e+06 M⁻¹ s⁻¹
[12]
  Kcat/Km: 3.9e+06 M⁻¹ s⁻¹

## O=c1cc(-c2ccc(O)c(O)c2)oc2cc(O)cc(O)c12 [LUTEOLIN]
[1]
  Kcat: 3.8 s⁻¹
[2]
  Kcat/Km: 200000 M⁻¹ s⁻¹
[3]
  Kcat: 4.5 s⁻¹
[4]
  Activity: 110 nM/s
[5]
  Kcat: 6.2 s⁻¹
[6]
  Kcat: 12.2 s⁻¹
[15]
  Ki: 1900 nM
[7]
  Kcat/Km: 20000 M⁻¹ s⁻¹
[8]
  Activity: 100 nM/s
[9]
  Activity: 71 nM/s
[10]
  Activity: 82 nM/s
[11]
  Kcat/Km: 30000 M⁻¹ s⁻¹
[12]
  Kcat/Km: 50000 M⁻¹ s⁻¹

## O=c1c(O)c(-c2ccc(O)c(O)c2)oc2cc(O)cc(O)c12 [QUERCETIN]
[16]
  fold change (FC): 170
[17]
  fold change (FC): 170
[1]
  Kcat: 8.1 s⁻¹
[2]
  Kcat/Km: 1.6e+06 M⁻¹ s⁻¹
[3]
  Kcat: 1.9 s⁻¹
[4]
  Activity: 110 nM/s
[5]
  Kcat: 3.8 s⁻¹
[18]
  fold change (FC): 20
[6]
  Kcat: 12.4 s⁻¹
[7]
  Kcat/Km: 20000 M⁻¹ s⁻¹
[8]
  Activity: 140 nM/s
[9]
  Activity: 80 nM/s
[10]
  Activity: 100 nM/s
[11]
  Kcat/Km: 10000 M⁻¹ s⁻¹
[12]
  Kcat/Km: 50000 M⁻¹ s⁻¹

## COc1cc(C2Oc3cc([C@H]4Oc5cc(O)cc(O)c5C(=O)[C@@H]4O)ccc3OC2CO)ccc1O (stereo partly specified) [SILIBININ]
[1]
  Kcat: 6.9 s⁻¹
[2]
  Kcat/Km: 140000 M⁻¹ s⁻¹
[3]
  Kcat: 13.3 s⁻¹
[4]
  Activity: 120 nM/s
[5]
  Kcat: 5.8 s⁻¹
[6]
  Kcat: 4 s⁻¹
[19]
  inhibition at 50 µM: 20%
[13]
  inhibition at 10 µM: 50%
[14]
  inhibition at 50 µM: 50%
[20]
  fold change (FC): 80
[7]
  Kcat/Km: 110000 M⁻¹ s⁻¹
[8]
  Activity: 160 nM/s
[9]
  Activity: 140 nM/s
[21]
  inhibition at 25 µM: 50%
[10]
  Activity: 150 nM/s
[11]
  Kcat/Km: 130000 M⁻¹ s⁻¹
[12]
  Kcat/Km: 70000 M⁻¹ s⁻¹
